Screening data from PubChem BioAssay.
AI-2 QS mod – modulates the Vibrio harveyi AI-2 quorum sensing system; Vibrio harveyi JMH597 AI-2 luminescence/OD600 ratio, 9 h; hits give low values; strain lacks LuxN and CqsS sensors; 0 = neutral-control median; activity change, % at 7.5 µM; actives 0.4% (n = 300,000); in the data active means activity change below about -75%, passing the limit was not always enough; inconclusive means no clear call, values can overlap the other calls;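 further: luminescence divided by OD600 gain over 9 h not by final OD600 alone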
MC4R barr agon – human MC4R agonism via beta-arrestin; P32245; actives 0.98% (n = 360,000); activation, % at 8.9 µM; U2OS MC4R beta-arrestin complementation, luminescence; percent of melanotan II response, DMSO zero;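 active means activation above a per-plate cutoff, the mean activation of sample wells on that plate plus 3 SD, cut at about 8% in these data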
Target sequence (P32245 whole entry, looked up): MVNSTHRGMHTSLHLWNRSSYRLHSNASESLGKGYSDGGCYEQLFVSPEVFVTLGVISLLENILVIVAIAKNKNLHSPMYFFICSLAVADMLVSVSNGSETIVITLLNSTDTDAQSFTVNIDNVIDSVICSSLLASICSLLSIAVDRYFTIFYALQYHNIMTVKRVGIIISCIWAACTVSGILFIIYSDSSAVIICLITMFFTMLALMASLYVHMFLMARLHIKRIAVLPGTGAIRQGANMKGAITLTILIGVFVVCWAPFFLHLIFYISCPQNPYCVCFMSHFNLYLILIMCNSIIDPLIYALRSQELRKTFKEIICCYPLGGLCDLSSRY
MC4R antagonist – blocks human MC4R cAMP signaling; P32245; MC4R-expressing cells, MTII-stimulated cAMP, LANCE TR-FRET; inhibition, % at 6.5 µM; actives 0.48% (n = 360,000); AID 540295;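 active means inhibition above its plate's cutoff, the mean of tested wells on that plate plus 3 SD, cut at about 29% in these data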;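 further: 0% = Melanotan II alone and 100% = Melanotan II plus saturating MCL0020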
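Material: human MC4R-expressing U2OS cells. Probe or stimulus: Melanotan II challenge. Dosing: 6.5 µM single dose. Times: 30-min compound, 1-h challenge, 1-h detection, room temperature. Technique: TR-FRET with Eu-cAMP and labeled anti-cAMP, 671 nm. Replication: singlicate.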
NTR1 agonist – activates human neurotensin receptor 1 | P30989 | NTR1-U2OS beta-arrestin-GFP spot imaging, agonist mode | activation, % at 20 µM | actives 0.17% (n = 330,000);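 active means activation at or above 40% of the spot to cytoplasm intensity ratio, with at least 20 cells analyzed; inconclusive means wells under 20 cells, flagged as cytotoxic or low count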;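 further: 0% = DMSO without peptide and 100% = 100 nM NTR1 peptide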
JMH597 growth – retest: inhibitors of Vibrio harveyi JMH597 growth; shares compounds with AI-2 QS mod; OD600 absorbance, 9 h; lacks LuxN and CqsS sensors; growth inhibition, % at 7.5 µM; actives 1% (n = 750);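 active means every replicate shows growth inhibition above 50%; inconclusive means at least half, but not all, replicates pass that cutoff; inactive means fewer than half of replicates pass it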
BB721 lum counter – retest counter-screen: luminescence loss in constitutive-on quorum sensing strain BB721; shares compounds with AI-2 QS mod; Vibrio harveyi BB721 luminescence, 9 h; inhibition, % at 7.5 µM; actives 95% (n = 750);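 active means inhibition above about 80% in every replicate, not just on average, limit read from the data; inconclusive means at least half of replicates past the limit, but not all; inactive means fewer than half of replicates past the limit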
BB721 growth rt – retest: blocks Vibrio harveyi BB721 growth; shares compounds with AI-2 QS mod; OD600 absorbance, 9 h; growth inhibition, % at 7.5 µM; actives 3% (n = 750); AID 2728;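 active means every replicate shows growth inhibition above 50%; inconclusive means at least half but not all replicates above 50% inhibition; inactive means under half of replicates above 50% inhibition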
JMH597 AI-2 mod – Vibrio harveyi AI-2 signaling luminescence modulation – JMH597 strain, confirmation | inhibition, % at 7.5 µM | shares compounds with AI-2 QS mod | actives 97% (n = 750) | Vibrio harveyi JMH597 AI-2 quorum sensing luminescence, 9 h; luxN and CqsS knockout, AI-2 only;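 active means every replicate shows more than 75% inhibition of signal versus neutral control wells; inconclusive means half to three quarters of replicates exceed 75% inhibition; inactive means fewer than half of replicates exceed 75% inhibition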
An asterisk follows results filed as active; ? = inconclusive; nt = not tested or not shown. Most compounds without a hit are left out; they make up all but 1.8% or so of the library.

SMILES | AI-2 QS mod | MC4R barr agon | MC4R antagonist | NTR1 agonist | JMH597 growth | BB721 lum counter | BB721 growth rt | JMH597 AI-2 mod
O=C(NCc1ccc2c(c1)OCO2)Nc1cccc(Cl)c1 | -91.5* | 2.2 | -0.6 | -0.6 | 20.3 | 98.9* | 32.8 | 98.6*
[N-]=[N+]=NCCN1CCN(CCc2ccccc2)CCC1=O | -0.7 | -1.4 | 2.5 | -0.8 | nt | nt | nt | nt
CC(C)C(CCNC(=O)CN1C(=O)c2ccccc2C1=O)c1ccco1 (stereo not given) | -84.1* | -1.2 | -8.1 | 1.6 | 11.8 | 94.4* | 1.9 | 97.0*
NC(=S)Nc1cc(Cl)cc(Cl)c1 | -82.2* | 0.0 | 1.3 | 2.2 | -12.3 | 64.9 | -21.5 | ?
COc1ccc(C2=CC(=O)CC(C)(C)C2)cc1OC | nt | 0.8 | -7.1 | 0.9 | nt | nt | nt | nt
CC1=C(C(=O)N(C)C)CC(CC(=O)NCCc2ccccn2)C(=O)N1Cc1ccccc1 (stereo not given) | nt | 1.7 | 12.9 | nt | nt | nt | nt | nt
Cc1cc(=O)oc2cc(OCC3CC(c4ccccc4)=NO3)ccc12 (stereo not given) | -86.4* | -3.0 | 12.8 | 3.1 | 21.2 | 94.9* | 34.8 | 96.4*
CCC(C)(C)c1ccc(OCCCC[n+]2ccc(C)cc2)c(C(C)(C)CC)c1 | 12.0 | nt | nt | 4.8 | nt | nt | nt | nt
CN(C(=O)c1cccc(NC(=O)Cc2ccc(NC(=O)C3CCN(C(=O)C4CC4)CC3)cc2)c1)C1CCCCC1 | nt | -1.6 | 8.0 | nt | nt | nt | nt | nt
CCCn1c(=S)[nH]c2cc(C(=O)N3CCc4ccccc43)ccc2c1=O | ? | -0.7 | 5.7 | 10.3 | -4.3 | 84.8* | -10.5 | 88.7*
CCc1ccc(C(=O)NNC(=O)CN2C(=O)NC(CC)(c3ccccc3)C2=O)cc1 (stereo not given) | -82.8* | -2.8 | 5.9 | 1.1 | 5.4 | 88.1* | 8.0 | 94.0*
O=C(Nc1ccccc1N1CCCC1)c1cccc(S(=O)(=O)N2CCOCC2)c1 | 21.2 | -3.3 | 7.7 | -0.7 | nt | nt | nt | nt
COc1cc(NC(=O)c2cc([N+](=O)[O-])ccc2NC(=O)CNCc2ccccn2)cc(OC)c1 | 20.4 | 1.0 | 14.8 | 0.1 | nt | nt | nt | nt
COc1cccc(C(=O)NCCS(=O)(=O)NCc2ccccn2)c1 | 4.1 | -2.0 | -3.4 | 0.7 | nt | nt | nt | nt
CS(=O)(=O)Nc1cccc(NC(=O)c2cccc3c(-c4ccc(F)c(F)c4)coc23)c1 | nt | -0.8 | 11.9 | nt | nt | nt | nt | nt
COC(=O)/C(=C1/Oc2cc(C)oc(=O)c2S1)C(F)(F)F | ? | 0.0 | -8.1 | 5.6 | 40.3 | 91.0* | 63.0* | 93.1*
COc1ccc(Cl)cc1NC(=O)CN(C)C(=O)CN1C(=O)NC2(CCCC2)C1=O | 6.1 | 0.7 | 2.8 | -0.4 | nt | nt | nt | nt
COc1ccc(NC(=O)CN2C(=O)NC(c3ccccc3)(c3ccccc3)C2=O)cc1 | -93.9* | 1.1 | 17.1 | 2.7 | 1.7 | 92.4* | 14.4 | 96.5*
COc1ccc(N2CCN(S(=O)(=O)CCNC(=O)c3cc(=O)c4ccccc4o3)CC2)cc1 | 7.0 | 1.1 | -5.2 | -0.1 | nt | nt | nt | nt
Cc1ccccc1OCCC(=O)Nc1ccc(F)c(Cl)c1 | -92.7* | 0.4 | -1.9 | 2.4 | 22.0 | 96.6* | 30.9 | 97.6*
O=C(Nc1ccccc1C(=O)Nc1ccc(Cl)cc1)c1cccnc1 | 0.1 | -2.2 | 6.1 | 3.5 | nt | nt | nt | nt
COc1ccc(CNC(=O)Nc2ccccc2)cc1 | -88.5* | -1.4 | 4.6 | 1.2 | 4.9 | 95.0* | 22.2 | 95.6*
CC1(c2ccc(OC(F)F)cc2)NC(=O)N(CC(=O)Nc2cccc(F)c2)C1=O (stereo not given) | -93.0* | -0.6 | -4.3 | 4.3 | 18.6 | 95.1* | 24.1 | 96.9*
